This is an account of results in ChEMBL document CHEMBL3272198, “Preparation and in vitro antifungal activities of some quinolizidine derived hemiaminals and beta-tert-amino sulfides” (1976).

Active and inactive are the calls of the source. The rule behind the calls is not given here.

The subject of test [1] is Blastomyces dermatitidis. The test is described as follows: Antifungal activity against Blastomyces dermatitidis Gilchrist & Stokes isolate 1107 at 1 ug/ml after 2 weeks (reference value: 35 mm). The class given is functional. To be noted: Gilchrist & Stokes isolate 1107, 336 h, read-out: DIZ. The method, boiled down:
(§1)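 Mycelial phase grown on Sabouraud dextrose agar at 25°C. Agar pH was set to 6 before the test solution was added and was 5.0-5.5 after. Test solutions contained HOAc and Me2SO, and solvent and blank controls were included. Each quadrant was center-inoculated with a 2 × 2 mm piece of a 2-week-old mycelial culture. Colony diameter was measured weekly for 3 weeks and reported as total increments (mm). Duplicates were run.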

For test [2], the system named is Blastomyces dermatitidis. The test is described as follows: Antifungal activity against Blastomyces dermatitidis Gilchrist & Stokes isolate 1107 at 1 ug/ml after 3 weeks (reference value: 40 mm). The class given is functional. Conditions: Gilchrist & Stokes isolate 1107, 504 h, read-out: DIZ. The method, boiled down:
as §1

In test [3] the test system is Histoplasma capsulatum. The test is described as follows: Antifungal activity against Histoplasma capsulatum Darling isolate 1106 at 1 ug/ml after 1 week (reference value: 14 mm). The format is functional. Conditions: Darling isolate 1106, 168 h, read-out: DIZ.
Test [4] has as its system Histoplasma capsulatum. The test is described as follows: Antifungal activity against Histoplasma capsulatum Darling isolate 1106 at 1 ug/ml after 3 weeks (reference value: 31 mm). The format is functional. Conditions: Darling isolate 1106, 504 h, read-out: DIZ.
Test [5] concerns Blastomyces dermatitidis. The test is described as follows: Antifungal activity against Blastomyces dermatitidis Gilchrist & Stokes isolate 1099 at 1 ug/ml after 1 week (reference value: 14 mm). The format is functional. To be noted: Gilchrist & Stokes isolate 1099, 168 h, read-out: DIZ. The method in brief: as §1
Test [6] deals with Blastomyces dermatitidis. The test is described as follows: Antifungal activity against Blastomyces dermatitidis Gilchrist & Stokes isolate 1099 at 1 ug/ml after 3 weeks (reference value: 34 mm). The class given is functional. Conditions: Gilchrist & Stokes isolate 1099, 504 h, read-out: DIZ. The method, boiled down:
as §1

The test system of test [7] is Blastomyces dermatitidis. The test is described as follows: Antifungal activity against Blastomyces dermatitidis Gilchrist & Stokes isolate 1107 at 1 ug/ml after 1 week (reference value: 20 mm). The format is functional, organism-based. The method in brief:
as §1

Test [8] deals with Histoplasma capsulatum. The test is described as follows: Antifungal activity against Histoplasma capsulatum Darling isolate 1098 at 1 ug/ml after 2 weeks (reference value: 21 mm). The class given is functional. To be noted: Darling isolate 1098, 336 h, read-out: DIZ.
For the next test, the system named is Sporotrichum. The test is described as follows: Antifungal activity against Sporotrichum schenckii Hektoen & Perkins (1109) at 40 to 80 ug/ml after 2 weeks. The format is functional, organism-based. The method, boiled down:
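Compound in aqueous HOAc/Me2SO was filter-sterilized and mixed into melted (50°) Sabouraud dextrose agar. Agar pH was 7.0-7.5 before addition and 6.0-6.5 after, giving final levels of 10-100 μg/ml. Quadrant plates were center-inoculated with a 2 × 2 mm piece of a 2-week-old mycelial culture, sealed and kept at 25°C. Colony expansion was measured weekly, with solvent and blank controls, in duplicate.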

On to `C[C@@H]1[C@H](O)[C@@H](C)/C=C/C=C/C=C/C=C/C=C/C=C/C=C/[C@H](O[C@@H]2O[C@H](C)[C@@H](O)[C@H](N)[C@@H]2O)C[C@@H]2O[C@](O)(C[C@@H](O)C[C@@H](O)[C@H](O)CC[C@@H](O)C[C@@H](O)CC(=O)O[C@H]1C)C[C@H](O)[C@H]2C(=O)O` [AMPHOTERICIN B], for which the zone of inhibition at 1 µg/mL in the test with Blastomyces dermatitidis [1] is 19 mm; in the test with Blastomyces dermatitidis [2] it was 32 mm; in the test with Histoplasma capsulatum [3], 9 mm; with Histoplasma capsulatum [4], 24 mm; in the test with Blastomyces dermatitidis [5] it was 7 mm; in the test with Blastomyces dermatitidis [6], 19 mm. Moreover, the zone of inhibition at 1 µg/mL in the test on Histoplasma capsulatum [8] worked out at 19 mm. In addition, in the test on Blastomyces dermatitidis [7], the outcome was inactive.
For the compound `C[C@@H]1CC[C@@H](c2ccoc2)N2C(O)[C@@](C)(Sc3ccccc3)CC[C@@H]12` (some centres undefined), in the test with Sporotrichum, the “diameter of the inhibition zone (DIZ)” value was “Active”.
